Compound activity from PubChem.
Sampled rows, rich in hits. Any-hit rate of the full collection: about 4.8%.
XBP1 UPR activ: activators of adaptive XBP1 UPR arm, primary screen, cell-based, CHO-XBP1 luciferase reporter, luminescence, uHTS; activation, % at 20 µM; IRE1-XBP1 UPR activation; percent of tunicamycin response, DMSO as zero; hit rate 0.33% among 330,000;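 active = versus positive control, 20 µM dose yields 30% or more activation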;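 note: 100% = tunicamycin at 10 µg/mL and 0% = DMSO only wells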
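Test system: CHO-XBP1 luciferase reporter cells | Buffer or medium: Serum-containing F12 medium, 10% FBS | Schedule: 6 h compound exposure at 37 °C, 5% CO2 | Detection: Steady-Glo luciferase glow luminescence, 10 min after reagent addition | Read-out basis: Activation, % of tunicamycin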
UPR CHOP act: activators of apoptotic CHOP UPR arm, primary screen, cell-based, CHO-CHOP luciferase reporter, luminescence, uHTS | activation, % at 10 µM | AID 449763, 2010 | UPR activation; percent of tunicamycin response over DMSO baseline | hit rate 0.34% among 330,000;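 active = at 10 µM dose, activation of 40% or more, normalized to positive control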;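 note: 100% = tunicamycin at 10 µg/mL and 0% = DMSO alone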
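System: CHO-CHOP luciferase reporter cell line | Buffer or medium: F12 medium containing 10% fetal bovine serum | Doses: One dose, 10 µM in 0.5% DMSO | Times: 6 h compound exposure at 37 °C after overnight seeding | Signal: Luciferase luminescence | Read-out: % activation vs tunicamycin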
Beta apoptosis: inhibitors of cytokine-induced beta cell apoptosis, primary screen, luminescence | INS-1E cytokine-induced death, ATP luminescence, 48 h; percent of positive-control rescue, neutral wells zero | protection from apoptosis, % (concentration not given with the values) | hit rate 0.8% among 300,000 | AID 435005, 2010;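 active = Every replicate reaches about 75%, or at least half do and their mean reaches it too, limit read from the data; inconclusive = At least half of replicates reach the limit but their mean does not; inactive = Under half of replicates reach the limit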;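 note: 0% = cytokine-treated negative control wells and 100% = positive control rescue; higher means more ATP so stronger rescue from cytokine killing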
SKKanGAS inh: S. pyogenes SKKanGAS growth inhibitors in kanamycin, primary screen, streptokinase expression inhibitor project, SKKanGAS strain, BacTiter-Glo luminescence | 6 h | inhibition, % at 7.5 µM | hit rate 1.3% among 300,000 | AID 1662, 2009;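 active = mean replicate score, as percent of positive control median, at least 50; inconclusive = mean below 50 but one replicate at or above 50; inactive = mean and every replicate below 50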;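 note: strain carries kanamycin resistance gene driven by streptokinase promoter and grows in 40 µg/ml kanamycin; loss of luminescence reflects streptokinase promoter inhibition or plain growth inhibition; 0% = median of DMSO wells and 100% = positive control at its reference dose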
Mdm2 MdmX PPI: inhibitors of human Mdm2-MdmX association, primary screen, cell-based, luminescence, split luciferase, SaOS-2, uHTS | hit rate 3% among 330,000 | inhibition, % at 8 µM | Protein Mdm4 (Homo sapiens) + E3 ubiquitin-protein ligase Mdm2 (Homo sapiens), … | SaOS-2 split-luciferase Mdm2/MdmX complementation;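 active = inhibition of at least 50% at 8 µM in the primary screen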
Target sequence (O15151 whole entry, looked up): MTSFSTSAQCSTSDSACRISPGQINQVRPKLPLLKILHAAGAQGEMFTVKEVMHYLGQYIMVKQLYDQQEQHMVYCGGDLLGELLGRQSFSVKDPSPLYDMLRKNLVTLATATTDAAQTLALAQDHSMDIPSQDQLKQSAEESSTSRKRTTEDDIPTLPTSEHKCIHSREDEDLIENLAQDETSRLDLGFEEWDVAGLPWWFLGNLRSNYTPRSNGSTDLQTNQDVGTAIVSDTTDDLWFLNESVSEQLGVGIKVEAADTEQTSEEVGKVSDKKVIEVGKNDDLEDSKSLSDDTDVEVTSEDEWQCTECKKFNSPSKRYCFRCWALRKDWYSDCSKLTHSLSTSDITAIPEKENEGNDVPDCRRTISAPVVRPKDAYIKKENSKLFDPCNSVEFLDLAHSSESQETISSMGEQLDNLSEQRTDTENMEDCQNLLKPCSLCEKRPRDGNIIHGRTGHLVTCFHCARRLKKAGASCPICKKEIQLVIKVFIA
Target sequence (Q00987 whole entry, looked up): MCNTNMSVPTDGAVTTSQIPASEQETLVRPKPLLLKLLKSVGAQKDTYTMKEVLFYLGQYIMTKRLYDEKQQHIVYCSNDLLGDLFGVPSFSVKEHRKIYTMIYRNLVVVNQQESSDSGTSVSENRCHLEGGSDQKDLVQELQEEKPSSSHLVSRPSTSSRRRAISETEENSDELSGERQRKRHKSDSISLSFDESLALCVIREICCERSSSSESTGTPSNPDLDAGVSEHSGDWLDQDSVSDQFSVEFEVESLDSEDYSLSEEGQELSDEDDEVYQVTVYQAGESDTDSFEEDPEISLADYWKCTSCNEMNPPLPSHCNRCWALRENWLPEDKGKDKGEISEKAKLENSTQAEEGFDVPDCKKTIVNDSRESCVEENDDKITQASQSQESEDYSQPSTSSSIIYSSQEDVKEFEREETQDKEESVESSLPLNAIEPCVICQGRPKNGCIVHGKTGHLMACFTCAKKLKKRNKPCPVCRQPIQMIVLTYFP
CSC inhib: cancer stem cell viability inhibitors, primary screen, luminescence; cancer stem cell-like cells viability; inhibition, % at 7.5 µM; hit rate 1.1% among 300,000; AID 2717, 2010; in the data active = inhibition above about 75%; inconclusive = no clear call, values can overlap the other calls; tested in HMLE shEcad cells
Mdm2 MdmX conf: Mdm2-MdmX complex disruptors, retested hits, confirmation, luminescence, single concentration; hit rate 55% among 10,000; AID 489028, 2010; shares compounds with Mdm2 MdmX PPI; inhibition, % at 8 µM; Mdm2-MdmX binding, luminescent assay; in the data active = inhibition above about 40%
FLuc counter: full-length luciferase signal inhibition, confirmation, counter-screen for Mdm2/MdmX interaction inhibitor project, cell-based, single concentration, SaOS-2. AID 504607, 2011. shares compounds with Mdm2 MdmX PPI. SaOS-2 full-length luciferase counterscreen, luminescence. hit rate 77% among 6,200. inhibition, % at 8 µM;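 active = mean inhibition at 8 µM reaching about 37%, which flags the compound as non-specific, limit read from the data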;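 note: p53-null SaOS-2 cells with luciferase driven by a doxycycline-inducible promoter; compound on cells about two nights before reading with doxycycline added after day one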
* = called active by the depositor.

How did COc1ccc(OC)c(C2=Nn3c(nnc3-c3cc(OC)c(OC)c(OC)c3)SC2)c1 do in these assays?
XBP1 UPR activ: 3.8; UPR CHOP act: 1.0; Beta apoptosis: 25.1; SKKanGAS inh: 30.2; Mdm2 MdmX PPI: 39.3; CSC inhib: -7.7

How did CCC/C(C#Cc1ccc(N(C)C)cc1)=C1/c2ccccc2C(=O)N1c1ccccc1 do in these assays?
XBP1 UPR activ: -1.4; UPR CHOP act: -0.8; Beta apoptosis: 47.5; Mdm2 MdmX PPI: 50.6*; CSC inhib: 42.3; Mdm2 MdmX conf: 7.8

How did O=C(CCCN1C(=O)/C(=C/c2ccccc2)SC1=S)Nc1ccccc1O do in these assays?
XBP1 UPR activ: -0.5; UPR CHOP act: -2.4; SKKanGAS inh: 7.2; Mdm2 MdmX PPI: 95.5*; CSC inhib: -2.9; Mdm2 MdmX conf: 87.7*; FLuc counter: 29.9

What do the screens show for `COc1ccc(-c2sc3ccc(OC)cc3c2-c2ccc(O)cc2)cc1`?
XBP1 UPR activ: 16.2; UPR CHOP act: 1.9; Beta apoptosis: 12.5; Mdm2 MdmX PPI: 26.6

What do the screens show for `CCOC(=O)c1cnc(-n2nc(C)cc2C)nc1Nc1cccc(C(=O)O)c1`?
XBP1 UPR activ: 0.8; UPR CHOP act: -4.1; Beta apoptosis: -4.5; SKKanGAS inh: 11.5; Mdm2 MdmX PPI: -13.2; CSC inhib: 0.4

How did COc1ccc2[nH]c3c(c2c1)CCN1C(=O)C(CC(=O)NCC24CC5CC(CC(C5)C2)C4)C[C@H](C(=O)N2CCOCC2)[C@@]31CCC1CCCC1 (stereo partly specified) do in these assays?
XBP1 UPR activ: 6.2; UPR CHOP act: 24.0; Mdm2 MdmX PPI: 77.3*; Mdm2 MdmX conf: 68.5*; FLuc counter: 43.3*

How did Cc1ccc(Nc2c(-c3ccccn3)nc3ccc(C)cn23)cc1 do in these assays?
XBP1 UPR activ: 9.4; UPR CHOP act: 19.3; Beta apoptosis: 97.4*; SKKanGAS inh: 97.4*; Mdm2 MdmX PPI: 74.2*; CSC inhib: 111.8*; Mdm2 MdmX conf: 90.0*; FLuc counter: 51.5*

How did COc1ccc(/C(C)=N/NC(=O)c2nnn(-c3nonc3N)c2-c2cccs2)cc1OC do in these assays?
XBP1 UPR activ: 4.7; UPR CHOP act: 6.7; Beta apoptosis: 6.1; SKKanGAS inh: 6.4; Mdm2 MdmX PPI: 59.1*; CSC inhib: 6.5; Mdm2 MdmX conf: -7.8

How did COC(=O)[C@]1(Cc2ccccc2)N[C@H](CN(C)S(=O)(=O)c2ccc(-c3ccccc3)cc2)[C@@H]2C(=O)N(Cc3ccccc3)C(=O)[C@@H]21 do in these assays?
XBP1 UPR activ: 2.0; UPR CHOP act: -0.8; Beta apoptosis: 2.9; Mdm2 MdmX PPI: 33.1

How did Cc1cccc(C)c1NC(=O)C1c2cccc[n+]2CC(=O)N1Cc1cccs1 (stereo unspecified) do in these assays?
XBP1 UPR activ: -2.3; UPR CHOP act: 3.8; Beta apoptosis: -0.5; SKKanGAS inh: 11.1; Mdm2 MdmX PPI: 8.4; CSC inhib: -11.1

What do the screens show for `CCCC(=O)OCCNc1cc(Sc2nc3ccccc3[nH]2)c2nonc2c1[N+](=O)[O-]`?
XBP1 UPR activ: -8.6; UPR CHOP act: 30.9; Beta apoptosis: 3.9; SKKanGAS inh: 26.1; Mdm2 MdmX PPI: 96.1*; CSC inhib: 3.9; Mdm2 MdmX conf: 99.2*; FLuc counter: 52.6*

Results for COC(=O)c1cc(S(=O)(=O)N2CCCCCC2)cn1C ?
XBP1 UPR activ: 1.1; UPR CHOP act: -0.9; Beta apoptosis: -0.4; SKKanGAS inh: 1.2; Mdm2 MdmX PPI: 7.4; CSC inhib: -13.2
